Calls of active or inactive are those of the source. The calls are words filed in the database; no cut-off is given here.
Columns and labels:
[1] = Toxicity in HASMC assessed as cell viability at 5 uM after 96 hrs by MTT assay relative to control; type: cell-based; details: human, HASMC cells; read-out: Activity
Outline: (§1)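 Serum-starved HASMCs (3000–3500 cells/well) received compound in complete SMC medium (2% FBS) with 1% DMSO at 0.1, 1, 5, 10 or 20 µM for 48 h. Fresh medium was then added and cells grew a further 48 h (96 h total). MTT 4–6 h at 37 °C, solubilized, A570 as % of medium-only control; 1% DMSO vehicle; triplicate; t-test versus vehicle.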

[2] = Toxicity in HASMC assessed as cell viability at 0.1 uM after 96 hrs by MTT assay relative to control; type: cell-based; details: human, HASMC cells; read-out: Activity; outline: as §1
[3] = Toxicity in HASMC assessed as cell viability at 20 uM after 96 hrs by MTT assay relative to control; type: cell-based; details: human, HASMC cells; read-out: Activity; outline: as §1
[4] = test system: HASMC; assay: Toxicity in HASMC assessed as cell viability using calcein AM and ethidium homodimer-1 by LIVE/DEAD assay; type: cell-based; details: human
Outline: (§2)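 HASMCs in black plates were exposed for 96 h to compound at 0.1–20 µM in medium with 1% DMSO. Floating dead cells were pelleted, washed in PBS and returned to their wells. Cells were stained with Eth-1 (0.5 µM) and calcein AM (0.25 µM) for 45 min at room temperature, then read at ex/em 495/530 and 528/645 nm. Triplicate; t-test versus vehicle.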

[5] = Toxicity in HASMC assessed as cell viability at 1 uM after 96 hrs by MTT assay relative to control; type: cell-based; details: human, HASMC cells; read-out: Activity; outline: as §1
[6] = Toxicity in HASMC assessed as cell viability at 10 uM after 96 hrs by MTT assay relative to control; type: cell-based; details: human, HASMC cells; read-out: Activity; outline: as §1
[7] = test system: HASMC; assay: Induction of nitric oxide release in HASMC at 5 to 20 uM after 60 mins by DAF-FM DA assay; type: functional, cell-based; details: Homo sapiens
[8] = Nitrosation of the compound in glacial acetic acid/tetrahydrofuran after 24 to 48 hrs by IR spectroscopy analysis; type: physicochemical
[9] = Half life of the compound in presence of glutathione; type: physicochemical; details: gsh
Outline: (§3)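 The same protocol was used in 1X PBS containing 5 mM reduced glutathione: donor at 0.0125 M, room temperature, timed aliquots over about 20 days. Supernatants were mixed with Griess reagent and absorbance read at 550 nm; no new calibration was needed.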

[10] = Half life of the compound; type: physicochemical
Outline: (§4)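 Nitrosated compound was stirred in 1X PBS at 0.0125 M (0.0250 M NO) at room temperature. Aliquots were taken hourly to 12 h, every 4 h to 24 h, every 8 h to 48 h, then every 24 h. Aliquots were centrifuged and triplicate supernatants mixed with Griess reagent for 5 min. Absorbance at 550 nm was plotted against time.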

[11] = Induction of nitric oxide release in phosphate buffered saline up to 20 days by Griess reagent test; type: physicochemical; set-up: concentration or dose not given beside the values; details: buffer, 480 h; outline: as §4
[12] = Induction of nitric oxide release in phosphate buffered saline up to 20 days by Griess reagent test in presence of glutathione; type: physicochemical; details: buffer, 480 h; outline: as §3
[13] = Nitrosation of the compound in glacial acetic acid/tetrahydrofuran after 24 to 48 hrs by IR spectroscopy analysis in presence of glutathione; type: physicochemical
[14] = Nitrosation of the compound in glacial acetic acid/tetrahydrofuran after 5 to 8 hrs by IR spectroscopy analysis; type: physicochemical
[15] = Nitrosation of the compound in glacial acetic acid/tetrahydrofuran after 5 to 8 hrs by IR spectroscopy analysis in presence of glutathione; type: physicochemical
[16] = test system: HASMC; assay: Antiproliferative activity against HASMC using calcein AM and ethidium homodimer-1 at <= 20 uM by LIVE/DEAD assay; type: functional, cell-based; details: Homo sapiens; outline: as §2
[17] = test system: HASMC; assay: Antiproliferative activity against HASMC at <= 20 uM after 96 hrs by MTT assay; type: functional, cell-based; details: Homo sapiens; outline: as §1
[18] = test system: HASMC; assay: Antiproliferative activity against HASMC using calcein AM and ethidium homodimer-1 at 20 uM by LIVE/DEAD assay in presence of S-2-amino-6-boronic acid; type: functional, cell-based; details: Homo sapiens
Outline: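 HASMCs in black plates were induced with LPS/IFN-γ for 6 h, then given 20 µM donor plus 5 mM ABH for two 48 h periods. Detached cells were pelleted, washed and returned to their wells. Staining used ethidium homodimer-1 (0.5 µM) and calcein AM (0.25 µM) for 45 min at room temperature. Live cells were read at 495/530 nm and dead cells at 528/645 nm.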

[19] = test system: HASMC; assay: Induction of nitric oxide release in HASMC at 20 uM after 60 mins by DAF-FM DA assay in presence of S-2-amino-6-boronic acid; type: functional, cell-based; details: Homo sapiens
Outline: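 After LPS/IFN-γ induction (6 h), HASMCs were treated with 20 µM donor plus 5 mM ABH over 96 h. Cells were then loaded with DAF-FM DA (10 µM) for 60 min at room temperature in the dark, washed three times, left to de-esterify, and read at ex/em 495/515 nm.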

[20] = test system: HASMC; assay: Antiproliferative activity against HASMC at 20 uM after 96 hrs by MTT assay in presence of S-2-amino-6-boronic acid; type: functional, cell-based; details: Homo sapiens
Outline: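 HASMCs were induced with LPS (50 µg/mL) and IFN-γ (50 ng/mL) for 6 h at 37 °C. Cytokines were removed and cells were treated with 5 mM ABH plus donor (20 µM) in SMC medium for 48 h at 37 °C. A second dose was added, followed by a further 48 h. Readout was MTT absorbance at 570 nm.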

[21] = test system: HASMC; assay: Antiproliferative activity against HASMC at 20 uM after 96 hrs by MTT assay; type: functional, Homo sapiens; outline: as §1

| SMILES | viability at 96 h, 5 µM [1] [%] | viability at 96 h, 0.1 µM [2] [%] | viability at 96 h, 20 µM [3] [%] | Activity [4] | viability at 96 h, 1 µM [5] [%] | viability at 96 h, 10 µM [6] [%] | Activity [7] | half-life [10] [h] | Activity [11] [%] | Activity [16] | Activity [17] | further results |
| --- | --- | --- | --- | --- | --- | --- | --- | --- | --- | --- | --- | --- |
| CCCCCCCCNc1cccc(NCCCCCCCC)c1[N+](=O)[O-] | 82.9 | 86.2 | 82.8 | Non-toxic | 89.7 | 83.2 | – | – | – | – | – | – |
| CCCCCCCCCCN(N=O)c1cccc(N(CCCCCCCCCC)N=O)c1[N+](=O)[O-] | – | – | – | – | – | – | Active | 62 | 2.6 | – | – | Activity [8]: 100%; half-life [9]: 108 h; Activity [12]: 1.9%; Activity [13]: 100% |
| CCCCCCCCCCNc1ccc([N+](=O)[O-])c(NCCCCCCCCCC)c1 | 88 | 89 | 84 | Non-toxic | 87.4 | 84 | – | – | – | – | – | – |
| CCCCCCCCCN(N=O)c1ccc([N+](=O)[O-])c(N(CCCCCCCCC)N=O)c1 | – | – | – | – | – | – | Active | 69 | 2.83 | Active | Active | half-life [9]: 109 h; Activity [14]: 100%; Activity [12]: 1.29%; Activity [15]: 100% |
| CCCCCCCCNc1ccc([N+](=O)[O-])c(NCCCCCCCC)c1 | 87.2 | 84.6 | 85.4 | Non-toxic | 89.6 | 84 | – | – | – | – | – | – |
| CCCCCCCNc1ccc([N+](=O)[O-])c(NCCCCCCC)c1 | 87.6 | 88.3 | 85.6 | Non-toxic | 87 | 86 | – | – | – | – | – | – |
| CCCCCCCCCNc1cccc(NCCCCCCCCC)c1[N+](=O)[O-] | 75 | 82 | 68 | Toxic | 78 | 73 | – | – | – | – | – | – |
| CCCCCCN(N=O)c1cccc(N(CCCCCC)N=O)c1[N+](=O)[O-] | – | – | – | – | – | – | Active | 140 | 1.85 | Active | Active | inhibition [18]: Active; Activity [8]: 100%; Activity [19]: Active; inhibition [20]: Active; Activity [21]: 18% |
| CCCCCCCN(N=O)c1ccc([N+](=O)[O-])c(N(CCCCCCC)N=O)c1 | – | – | – | – | – | – | Active | 87 | 2.48 | Active | Active | Activity [14]: 100% |
| CCCCCCCCCCN(N=O)c1ccc([N+](=O)[O-])c(N(CCCCCCCCCC)N=O)c1 | – | – | – | – | – | – | Active | 60 | 3 | Active | Active | Activity [14]: 100% |
| CCCCCCCCCCNc1cccc(NCCCCCCCCCC)c1[N+](=O)[O-] | 70 | 76.8 | 65 | Toxic | 75.5 | 69 | – | – | – | – | – | – |
| CCCCCCCCN(N=O)c1ccc([N+](=O)[O-])c(N(CCCCCCCC)N=O)c1 | – | – | – | – | – | – | Active | 83 | 2.63 | Active | Active | Activity [14]: 100% |
| CCCCCCCCCNc1ccc([N+](=O)[O-])c(NCCCCCCCCC)c1 | 86 | 87 | 86 | Non-toxic | 86.3 | 84.5 | – | – | – | – | – | – |
| CCCCCCN(N=O)c1ccc([N+](=O)[O-])c(N(CCCCCC)N=O)c1 | – | – | – | – | – | – | Active | 105 | 2.34 | Active | Active | inhibition [18]: Active; half-life [9]: 126 h; Activity [14]: 100%; Activity [12]: 0.84%; Activity [19]: Active; inhibition [20]: Active; Activity [15]: 100%; Activity [21]: 23% |
| CCCCCCNc1cccc(NCCCCCC)c1[N+](=O)[O-] | 84 | 82.2 | 81 | Non-toxic | 82 | 81 | – | – | – | – | – | – |
| CCCCCCNc1ccc([N+](=O)[O-])c(NCCCCCC)c1 | 84 | 85.1 | 87 | Non-toxic | 86.1 | 85.9 | – | – | – | – | – | – |
| CCCCCCCCN(N=O)c1cccc(N(CCCCCCCC)N=O)c1[N+](=O)[O-] | – | – | – | – | – | – | Active | 93 | 2.13 | Active | Active | Activity [8]: 100%; half-life [9]: 123 h; Activity [12]: 1.32%; Activity [13]: 100% |
| CCCCCCCCCN(N=O)c1cccc(N(CCCCCCCCC)N=O)c1[N+](=O)[O-] | – | – | – | – | – | – | Active | 80 | 2.32 | – | – | Activity [8]: 100% |
| CCCCCCCNc1cccc(NCCCCCCC)c1[N+](=O)[O-] | 82 | 81.6 | 80 | Non-toxic | 80 | 81 | – | – | – | – | – | – |

Reference: ChEMBL document CHEMBL2346638, “Secondary amines containing one aromatic nitro group: preparation, nitrosation, sustained nitric oxide release, and the synergistic effects of released nitric oxide and an arginase inhibitor on vascular smooth muscle cell proliferation” (Bioorg Med Chem, 2013)
